This excerpt belongs to a sample that is enriched for hits.
HSF1 inhib = HSF1 inhibitors in luciferase reporter cells, primary screen, cell-based, NIH3T3, luminescence; NIH3T3-HGL HSE-luciferase, MG132-induced, luminescence 8 h; active compounds read low; activity change, negative = inhibition, % at 7.5 µM (by protocol); actives 0.77% (n = 300,000);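 active = more than half of replicate wells show activity change below -50%, luminescence cut by over half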;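 also: luciferase reports HSF-1 transcriptional activity via heat shock element; 0% = median of DMSO wells and -100% = zero luminescence signal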
Hsp70 activator = Hsp70 transcriptional activators, primary screen, cell-based, HeLa, Hsp70 promoter luciferase, luminescence, 10 µM; activation, % at 10 µM; HeLa Hsp70 promoter luciferase reporter; scaled: vehicle 0, proteasome-inhibitor control 100%; actives 0.04% (n = 200,000);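 active = activation above the mean across all tested compounds plus 3 SD, cutoff set per campaign, cut at about 5.5% in these data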;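 also: 100% = MG132 at 30 µM as the positive control and 0% = DMSO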
HSF-1 act = HSF-1 activators, primary screen, NIH3T3-HGL cells, MG132 stress, luminescence, single point; AID 504408, 2011; activation, % at 9 µM; NIH3T3-HGL HSF-1 luciferase reporter, 8 h; 100% = twice DMSO control signal; actives 1.7% (n = 300,000);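 active = mean replicate activation of at least 50% with a set share of replicates each reaching 50%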;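 also: 0% = median of the neutral control wells and 100% = twice that signal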
T cruzi repl = inhibitors of intracellular T. cruzi growth, primary screen, luminescence, NIH3T3 host cells | inhibition, % (no concentration beside the values) | actives 1.4% (n = 300,000) | T. cruzi beta-gal in NIH3T3, 90 h;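 active = mean inhibition across valid replicates above about 55%, limit read from the data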;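 also: signal also drops with host cell toxicity which is not excluded here; 0% = plate median of DMSO wells and 100% = zero luminescence signal; higher percent means less beta-gal luminescence so fewer parasites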
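System: Mouse NIH/3T3 fibroblasts infected with β-gal-expressing T. cruzi Tulahuen C4 | Quantity: NIH/3T3 cells, 5,000 per well | Reagent: 5000 reporter trypomastigotes per well | Dosing: Compound pinned at 50 nL/well, DMSO | Schedule: 3 h host attachment, then at least 90 h co-culture | Detection: GalScreen luminescence, 60 min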
L major viab = Leishmania major promastigote growth inhibition, primary screen | Leishmania major promastigotes, resazurin fluorescence viability | inhibition, % at 10 µM | actives 9% (n = 200,000); in the data active = inhibition above about 50%;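 also: promastigotes grown with compound for 44 hours at 28 °C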
An asterisk follows results filed as active; / = no result shown.

SMILES | HSF1 inhib | Hsp70 activator | HSF-1 act | T cruzi repl | L major viab
Cc1ccc(C)c(N2CCN(C(=O)C3CCN(S(=O)(=O)c4c(C)noc4C)CC3)CC2)c1 | -6 | / | -15 | 32 | /
N#Cc1ccc(CSc2nnc(COc3ccccc3)n2-c2ccccc2)cc1 | 6 | 0 | 34 | 28 | 12
CCN(CC)S(=O)(=O)c1ccc(Cl)c(C(=O)Nc2cc(C)nn2-c2ccccc2)c1 | -4 | 0 | 19 | -3 | 65*
O=C(CSC1=NCCN1)Nc1cccc(C(F)(F)F)c1 | 28 | 0 | 67* | 12 | 20
CCOC(=O)C1(CCOc2ccccc2)CCN(Cc2ccc(NC(C)=O)cc2)CC1 | -18 | 0 | -30 | 3 | 87*
O=C(CC1C(=O)N(Cc2ccccc2)C(=S)N1CCN1CCOCC1)Nc1ccc(F)cc1 (stereo not given) | 20 | 0 | 61* | 14 | 47
COc1ccc2sc(N(CCCN(C)C)C(=O)c3ccc(C(=O)c4ccccc4)cc3)nc2c1 | -4 | / | -14 | 54 | /
CC1CCc2sc3c(c2C1)c(=O)n(CC(=O)O)c(=O)n3Cc1ccc(Cl)cc1 (stereo not given) | 0 | / | 6 | -7 | /
O=C(Nc1ccc(Nc2ccccc2)cc1)c1ccc(Cl)cc1 | 1 | / | 3 | 13 | /
Cn1c(SCC(=O)NCc2ccco2)nnc1C1CCCC1 | 0 | / | -5 | -6 | /
COCCCn1cnnc1SCc1nc2sc(C(C)=O)c(C)c2c(=O)[nH]1 | 4 | / | 18 | 3 | /
CCSCCc1nnc(NC(=O)Nc2cccc(C(F)(F)F)c2)s1 | -16 | 0 | -36 | 0 | 5
Nc1cccc(NP(=O)(c2ccccc2)c2ccccc2)c1 | -1 | / | -21 | 2 | /
COC(=O)c1cc(S(=O)(=O)NCc2cccc(Br)c2)c[nH]1 | -2 | / | -8 | -4 | /
COc1ccccc1CN(C)C(=O)C(NC(=O)Cc1cccc2ccccc12)C(C)C (stereo not given) | 0 | / | 8 | 6 | /
COc1ccc(OC)c(CN2CCN(Cc3cccc4ccccc34)CC2)c1 | -12 | 0 | -17 | 19 | 65*
Cc1ccc(C(=O)Nn2cnc3ccccc3c2=O)cc1C | 20 | / | 34 | 7 | /
O=C(NCc1ccco1)C1CCN(Cc2ccc(F)cc2)CC1 | 2 | 1 | -9 | -5 | 91*
CCOC(=O)C(C)Sc1nc2c(c(-c3cccs3)c1C#N)CCC2 (stereo not given) | 15 | 0 | 26 | 27 | 54*
CCN1CCCc2cc(CN(CCN3CCOCC3)C(=S)Nc3cccc(C)c3)ccc21 | -4 | 0 | -3 | 61* | 4
Nc1[nH]n(-c2ccccc2)c(=O)c1N=Nc1ccc2ncsc2c1 | -6 | / | 1 | 4 | /
COc1ccccc1N1CCN(S(=O)(=O)c2cccs2)CC1 | -7 | 0 | -1 | 1 | 54*
COc1cccc(-c2cc(C(F)(F)F)n3ncc(C(=O)N4CCc5ccccc5C4)c3n2)c1 | 11 | 0 | 9 | 14 | 22
COc1ccc(CCN(Cc2cccs2)S(=O)(=O)c2ccc(S(=O)(=O)N(C)C3CCCCC3)cc2)cc1OC | 0 | 0 | -8 | 61* | 11
O=C1/C(=C\c2cccnc2)CCc2ccccc21 | -6 | 0 | -5 | 7 | 100*
SMILES | HSF1 inhib | Hsp70 activator | HSF-1 act | T cruzi repl | L major viab
COC(=O)c1c(NC(=O)CN2CCC3(O)CCCCC3C2c2ccc(OC)cc2OC)sc(C)c1C (stereo not given) | -5 | 0 | 0 | 12 | 62*
COc1ccc(Cl)cc1C(Nc1cccnc1)c1ccc2cccnc2c1O (stereo not given) | 10 | 0 | 19 | 72* | 62*
COc1cccc2sc3ccc(C#CC4(O)CCCCC4)cc3c(=O)c12 | -4 | / | -22 | 46 | /
COc1ccccc1N1CCN(S(=O)(=O)CCNC(=O)c2cccc(F)c2)CC1 | -6 | / | -4 | 6 | /
COc1ccc(-n2cc(CNCC3CCOCC3)c(-c3cccc(F)c3)n2)cc1 | 0 | 0 | -2 | 13 | 87*
COCCn1c(C)cc(C2=NNC(=Nc3ccccc3F)SC2)c1C | -89* | 0 | -90 | 4 | -2
Cc1c(-c2ccccc2)[n+](=O)c2c(n1[O-])CCC2 | -87* | 0 | -89 | -4 | -5
CCOC(=O)NC(=O)c1cn(Nc2ccccc2C(F)(F)F)c(=O)[nH]c1=O | -3 | / | -1 | -13 | /
CCOC(=O)N1C(=O)[C@@](CC)(c2ccccc2)N1C(=O)OCC | -55* | / | -65 | -4 | /
Cc1ccc(C(=O)N/C(=C\c2ccco2)C(=O)NCCN2CCOCC2)cc1 | -3 | / | -24 | 1 | /
CC1CCN(CCOCCOc2ccc(Cl)cc2Br)CC1 | -4 | 0 | -12 | 64* | 101*
C/C(Cn1cnc([N+](=O)[O-])n1)=N\NC(=O)c1ccc(O)cc1O | -6 | 0 | -1 | 55* | 7
O=[N+]([O-])c1ccc2nc(-c3ccc(OC(F)F)cc3)cn2c1 | 7 | 0 | 19 | 10 | -4
CCc1ccc2c(CN3CCc4cc(OC)c(OC)cc4C3)cc(=O)oc2c1 | 2 | 0 | 38 | 10 | 5
O=C(Nc1cccc(NC(=O)c2cccc(Cl)c2)c1)c1cccnc1 | -5 | / | -11 | -9 | /
CCOc1ccc(S(=O)(=O)N(C)c2ccc(OCC(=O)NCCc3ccc(OC)cc3)cc2)cc1 | -53* | / | -63 | 16 | /
Clc1ccc(OCCOCCN2CCc3ccccc3C2)c(Cl)c1 | 0 | 0 | -12 | 59* | 88*
O=C(c1ccc(-c2ccc([N+](=O)[O-])cc2)o1)N1CCCCC1 | 57 | 0 | 87* | -8 | 100*
CCn1c(SCC(=O)Nc2c(C#N)cnn2-c2ccccc2)nnc1-c1cccs1 | -7 | / | -17 | -4 | /
Clc1ccc(Cl)c(OCCN2CCCC2)c1 | -7 | / | -2 | 6 | /
CCOC(=O)C1CCCN(C(=O)c2cc3c(C)nc4ccccc4c3o2)C1 (stereo not given) | 18 | 0 | 10 | 0 | 77*
CN(C)CCOc1nc(-c2ccccc2)nc2c1oc1ccccc12 | 4 | 0 | 9 | 36 | 100*
Cc1ccc(-n2nc(C)c3c(C)cc(=O)[nH]c32)cc1 | -1 | 0 | 0 | -2 | -4
COCC(=O)OCC(=O)Nc1cc(C)c(C)cc1[N+](=O)[O-] | -3 | 0 | 0 | 6 | 55*
O=C1/C(=C/c2cccnc2)CCC/C1=C\c1cccnc1 | / | 3 | / | / | 100*

Compound activity from PubChem BioAssay.
